What was measured:
[1] = system: Pmp22; experiment: S16 GLuc and secNLuc Pmp22 reporter qHTS follow-up assays; format: cell-based, rat; conditions: for potency on Pmp22 expression: data not shown; for effect on reporter activity: GLuc and secNLuc reporters
[2] = system: Pmp22; experiment: S16 secNLuc reporter cell assay; format: cell-based, rat
[3] = system: CMT1A patients; conditions: human clinical trials; cited from earlier work
[4] = system: Pmp22; experiment: Quantitative RT-PCR of endogenous Pmp22 in S16 cells; format: cell-based, rat; conditions: qRT-PCR, 1 or 10 nM, 24 h
In short: (§1)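 S16 rat Schwann cells were plated at 2×10^5 cells/well in 6-well plates. They were treated for 24 h with test compound at 1 nM or 10 nM, or with DMSO (0.6%) only. RNA was purified and reverse-transcribed to cDNA. qPCR used SYBR green reactions or Taqman-based custom microfluidic arrays. Data were normalized to ActB and expressed relative to the untreated sample, set to 1 for each gene.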

[5] = system: major myelin genes and their regulators; experiment: Quantitative RT-PCR of co-regulated myelin genes and regulators in S16 cells; format: cell-based, rat; conditions: qRT-PCR, 1 or 10 nM, 24 h
In short: as §1

[6] = system: PMP22 regulatory element; experiment: S16 intronic enhancer FLuc reporter assay; format: cell-based, rat; conditions: retest after completion of the study
In short: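 S16 cells carrying a randomly integrated firefly luciferase reporter driven by the Pmp22 intronic enhancer were retested with test compound after the main study. Data are shown with standard deviation of two replicates.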

SMILES: COc1ccc2c(c1)c(C1=C(c3c[nH]c4ccccc34)C(=O)NC1=O)cn2CCCN(C)C [Go 6983]
- potency on Pmp22 expression [1]: lack of potency

SMILES: CCCCCCCCCCCCCC(=O)O[C@@H]1[C@@H](C)[C@@]2(O)[C@@H](C=C(CO)C[C@]3(O)C(=O)C(C)=C[C@@H]23)[C@@H]2C(C)(C)[C@]12OC(C)=O [PMA, Phorbol 12-myristate 13-acetate]
- effect on Pmp22 reporter expression ([2]; nanomolar levels, 24 h, secNLuc S16 cell line): repression

SMILES: O=C1O[C@H]([C@@H](O)CO)C(O)=C1O [ascorbic acid]
- effect in CMT1A patients [3]: have not shown a significant effect

SMILES: CCC/C=C/C=C/C(=O)O[C@H]1/C(=C/C(=O)OC)C[C@H]2C[C@H]([C@@H](C)O)OC(=O)C[C@H](O)C[C@@H]3C[C@H](OC(C)=O)C(C)(C)[C@](O)(C[C@@H]4C/C(=C/C(=O)OC)C[C@H](/C=C/C(C)(C)[C@]1(O)O2)O4)O3 [bryostatin, Bryostatin 1]
- Pmp22 expression relative to untreated S16 cells [4]: ≤ 50%
- efficacy relative to the control, bortezomib ([2]; S16 NLuc assay, full titration response profile): partial efficacy
- Myelin-associated glycoprotein expression [5]: decline to a greater degree than Pmp22
- Periaxin expression [5]: decline to a greater degree than Pmp22
- expression of most of the other tested genes [5]: not affected
- effect in the intronic FLuc assay [6]: no inhibitory effect

SMILES: Cn1cc(C2=C(c3cn(C4CCN(Cc5ccccn5)CC4)c4ccccc34)C(=O)NC2=O)c2ccccc21 [enzastaurin]
- potency on Pmp22 expression [1]: lack of potency

SMILES: CC(=O)[C@@]1(O)CC[C@H]2[C@@H]3CCC4=CC(=O)CC[C@]4(C)C3(F)[C@@H](O)C[C@@]21C (stereo partly drawn) [flugestone]
- effect on reporter activity [1]: increasing reporter activity

SMILES: CC#C[C@]1(O)CC[C@H]2[C@@H]3CCC4=CC(=O)CCC4=C3[C@@H](c3ccc(N(C)C)cc3)C[C@@]21C [mifepristone]
- effect on reporter activity [1]: marginal effect
